Measured values from ChEMBL document CHEMBL3120128, “Evaluation of intestinal permeability of vicenin-2 and lychnopholic acid from Lychnophora salicifolia (Brazilian arnicão) using Caco-2 cells” (J Nat Prod, 2014).
Each block holds one compound with its values, some of them ahead of it.

Legend:
Caco-2 [1] = test: Cytotoxicity against human Caco2 cells at 50 to 200 uM relative to control; type: cell-based; details: caco-2, 200 µM
Outline: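 Toxicity judged from TEER of Caco-2 monolayers, measured with an epithelial voltohmmeter before and after exposure. Compared against control monolayers in transport medium without compound.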

Caco-2 [2] = test: Apparent permeability from apical to basolateral side in human Caco2 cells in glucose free medium at 50 uM at pH 7.4 by HPLC-DAD analysis; type: ADME, cell-based; details: caco-2, pH 7.4, 50 µM
Caco-2 [3] = test: Apparent permeability from apical to basolateral side in human Caco2 cells in glucose rich medium at 50 to 100 uM at pH 7.4 by HPLC-DAD analysis; type: ADME, cell-based; details: caco-2, pH 7.4, 100 µM
[4] = Stability of the compound at 25 degC by HPLC-DAD analysis; type: physicochemical
Caco-2 [5] = test: Apparent permeability from apical to basolateral side in human Caco2 cells in glucose free medium at 50 uM at pH 6.0 in apical side and pH 7.4 at basolateral side by HPLC-DAD analysis; type: ADME, cell-based; details: caco-2, pH 6, 50 µM
Caco-2 [6] = test: Apparent permeability from apical to basolateral side in human Caco2 cells in glucose rich medium at 50 to 100 uM at pH 7.4 by HPLC-DAD analysis; details: caco-2, pH 7.4, 100 µM
Caco-2 [7] = test: Apparent permeability from basolateral to apical side in human Caco2 cells in low glucose medium at 50 uM at pH 7.4 by HPLC-DAD analysis; type: ADME, cell-based; details: caco-2, pH 7.4, 50 µM
Caco-2 [8] = test: Apparent permeability from basolateral to apical side in human Caco2 cells in glucose free medium at 50 uM at pH 6.0 in apical side and pH 7.4 at basolateral side by HPLC-DAD analysis; type: ADME, cell-based; details: caco-2, pH 6, 50 µM
Caco-2 [9] = test: Apparent permeability from apical to basolateral side in human Caco2 cells in low glucose medium at 50 uM at pH 7.4 by HPLC-DAD analysis; type: ADME, cell-based; details: caco-2, pH 7.4, 50 µM
Caco-2 [10] = test: Apparent permeability from apical to basolateral side in human Caco2 cells in HBSS medium at 50 uM by HPLC-DAD analysis; type: ADME, cell-based; details: caco-2, 50 µM
[11] = Lipophilicity, log P of the compound by micellar chromatography; type: physicochemical
Caco-2 [12] = test: Apparent permeability from basolateral to apical side in human Caco2 cells in glucose free medium at 50 uM at pH 7.4 by HPLC-DAD analysis; type: ADME, cell-based; details: caco-2, pH 7.4, 50 µM
Caco-2 [13] = test: Apparent permeability from basolateral to apical side in human Caco2 cells in glucose rich medium at 50 to 100 uM at pH 7.4 by HPLC-DAD analysis; type: ADME, cell-based; details: caco-2, pH 7.4, 100 µM
Caco-2 [14] = test: Apparent permeability from basolateral to apical side in human Caco2 cells in HBSS medium at 50 uM by HPLC-DAD analysis; type: ADME, cell-based; details: caco-2, 50 µM
Caco-2 [15] = test: Efflux ratio of apparent permeability from apical to basolateral side to basolateral to apical side in human Caco2 cells at 50 uM at pH 7.4 by HPLC-DAD analysis; type: ADME, cell-based; details: caco-2, pH 7.4, 50 µM
Outline: (§1)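 Glucose-rich transport medium (25 mM glucose), pH 7.4 in both apical and basolateral compartments, donor concentration 25 or 50 μM. Papp = (ΔQ/Δt)/(A·C0), from the linear appearance rate on the receiver side. Ratios are calculated as Papp A→B/Papp B→A and Papp B→A/Papp A→B.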

[16] = Apparent permeability from apical to basolateral side in human Caco2 cells at 50 uM at pH 7.4 after 30 mins by HPLC-DAD analysis; type: ADME, cell-based; details: Caco-2, pH 7.4
[17] = Efflux ratio of apparent permeability from basolateral to apical side to apical to basolateral side in human Caco2 cells at 25 uM at pH 7.4 by HPLC-DAD analysis; type: ADME, cell-based; details: Caco-2, pH 7.4; outline: as §1
Caco-2 [18] = test: Efflux ratio of apparent permeability from apical to basolateral side to basolateral to apical side in human Caco2 cells at 25 uM at pH 7.4 by HPLC-DAD analysis; type: ADME, cell-based; details: caco-2, pH 7.4, 25 µM; outline: as §1
[19] = Apparent permeability from basolateral to apical side in human Caco2 cells at 50 uM at pH 7.4 by HPLC-DAD analysis; type: ADME, cell-based; details: Caco-2, pH 7.4
[20] = Apparent permeability from basolateral to apical side in human Caco2 cells at 25 uM at pH 7.4 by HPLC-DAD analysis; type: ADME, cell-based; details: Caco-2, pH 7.4
[21] = Apparent permeability from apical to basolateral side in human Caco2 cells at 25 uM at pH 7.4 after 30 mins by HPLC-DAD analysis; type: ADME, cell-based; details: Caco-2, pH 7.4
[22] = Efflux ratio of apparent permeability from basolateral to apical side to apical to basolateral side in human Caco2 cells at 50 uM at pH 7.4 by HPLC-DAD analysis; type: ADME, cell-based; details: Caco-2, pH 7.4; outline: as §1
Caco-2 [23] = test: Cellular uptake in human Caco2 cells; type: ADME, cell-based
Caco-2 [24] = test: Apparent permeability from apical to basolateral side in human Caco2 cells in glucose free medium at 25 uM at pH 6.0 in apical side and pH 7.4 at basolateral side by HPLC-DAD analysis; type: ADME, cell-based; details: caco-2, pH 6, 25 µM
Caco-2 [25] = test: Apparent permeability from basolateral to apical side in human Caco2 cells in glucose free medium at 25 uM at pH 6.0 in apical side and pH 7.4 at basolateral side by HPLC-DAD analysis; type: ADME, cell-based; details: caco-2, pH 6, 25 µM

permeability (Caco-2 [2]): impermeable
permeability (Caco-2 [3]): impermeable
Stability [4]: 99%
permeability (Caco-2 [5]): impermeable
permeability (Caco-2 [6]): impermeable
permeability (Caco-2 [7]): impermeable
permeability (Caco-2 [8]): impermeable
permeability (Caco-2 [9]): impermeable
permeability (Caco-2 [10]): impermeable
logP [11]: -4.31
permeability (Caco-2 [12]): impermeable
permeability (Caco-2 [13]): impermeable
permeability (Caco-2 [14]): impermeable
Compound: O=c1cc(-c2ccc(O)cc2)oc2c([C@@H]3O[C@H](CO)[C@@H](O)[C@H](O)[C@H]3O)c(O)c([C@@H]3O[C@H](CO)[C@@H](O)[C@H](O)[C@H]3O)c(O)c12
Activity (Caco-2 [1]): Non-toxic

Ratio (Caco-2 [15]): 0.97
Stability [4]: 98%
Papp A→B at 0.5 h, 50 µM [16]: 4.07 ×10⁻⁶ cm/s
efflux ratio at 25 µM [17]: 0.94
Ratio (Caco-2 [18]): 1.06
Papp B→A at 50 µM [19]: 4.17 ×10⁻⁶ cm/s
Papp B→A at 25 µM [20]: 4.41 ×10⁻⁶ cm/s
Papp A→B at 0.5 h, 25 µM [21]: 4.68 ×10⁻⁶ cm/s
efflux ratio at 50 µM [22]: 1.02
Compound: C=C1CC/C=C(/C(=O)O)C[C@H](O)[C@@H]2[C@@H]1CC2(C)C
Activity (Caco-2 [1]): Non-toxic

Drug uptake (Caco-2 [23]): Active
permeability (Caco-2 [24]): impermeable
permeability (Caco-2 [25]): impermeable
Compound: O=c1cc(-c2ccc(O)cc2)oc2cc(O)cc(O)c12 [APIGENIN]
